Results gathered from unrelated publications.
Lines come from different studies, so protocols differ.

SMILES | target or system | observed | method | strain | time | quantity | result
NNC(=O)c1ccncc1 | Mycobacterium kansasii | microbial growth | broth dilution | DSM44162 | 7 days | MIC | 4 µg/mL
C=CC(=O)NC1CCN(c2ncc3ncnc(Nc4ccc(Oc5ccc6c(c5)ncn6C)c(C)c4)c3n2)CC1 | Capan-2 | cell growth or viability |  |  |  | EC50 | 36.1 nM
Cl.N[C@H]1CCN(c2cc(C(=O)NCC(=O)O)ccc2NC(=O)c2cc(Br)c(Br)[nH]2)C1 | Acinetobacter baumannii | microbial growth | broth dilution | ATCC19606 |  | MIC | > 32 µg/mL
O=C(O)c1cn(C2CC2)c2cc(N3CCNCC3)c(F)cc2c1=O | Acinetobacter baumannii | microbial growth |  | ATCC19606 |  | MIC | 8 µM
COc1cc2ncnc(N(C)c3ccc4c(c3)/C(=C/c3ccccc3)C(=O)N4C)c2cc1OC (mixture of isomers) | B16 | cell growth or viability | MTT |  |  | IC50 | 8070 nM
O=C(O)c1cn(C2CC2)c2cc(N3CCNCC3)c(F)cc2c1=O | Acinetobacter baumannii | microbial growth | broth dilution | ATCC19606 |  | MIC | 2 µM
Cc1nc(N(Cc2ccccc2)c2ccc3c(c2)/C(=C/c2ccccc2)C(=O)N3Cc2ccccc2)c2ccccc2n1 (mixture of isomers) | B16 | cell growth or viability | MTT |  |  | IC50 | 200 nM
O=C(O)c1cn(C2CC2)c2cc(N3CCNCC3)c(F)cc2c1=O | Mycobacterium kansasii | microbial growth | broth dilution | DSM44162 | 7 days | MIC | 1 µg/mL
Cc1[nH]c(C(=O)Nc2ccc(C(=O)NCc3n[nH]c(=O)o3)cc2N2CCNCC2)c(Cl)c1Cl.Cl | Acinetobacter baumannii | microbial growth | broth dilution | ATCC19606 |  | MIC | > 32 µg/mL
COc1cc2ncnc(Nc3ccc4c(c3)/C(=C/c3ccccc3)C(=O)N4C)c2cc1OC | B16 | cell growth or viability | MTT |  |  | IC50 | 1530 nM
